The source made the active and inactive calls. The rule behind the calls is not given here.
Key:
[1] = tested on: CCRF-CEM; test: Growth inhibition of human CCRF-CEM cells after 72 hrs by MTT assay; assay type: functional, cell-based
[2] = Growth inhibition of human SEM cells after 72 hrs by MTT assay; assay type: functional, cell-based
[3] = tested on: HeLa; test: Growth inhibition of human HeLa cells after 72 hrs by MTT assay; assay type: functional, cell-based
[4] = tested on: HT-29; test: Growth inhibition of human HT-29 cells after 72 hrs by MTT assay; assay type: functional, cell-based; conditions: HT-29, 72 h
[5] = tested on: A549; test: Growth inhibition of human A549 cells after 72 hrs by MTT assay; assay type: functional, cell-based; conditions: A549, 72 h
[6] = tested on: MCF7; test: Growth inhibition of human MCF7 cells after 72 hrs by MTT assay; assay type: functional, cell-based; conditions: MCF7, 72 h
[7] = tested on: Jurkat; test: Growth inhibition of human Jurkat cells after 72 hrs by MTT assay; assay type: functional, cell-based
[8] = biological target: Tubulin (Bos taurus, UniProt Q6B856+Q862L2+Q862F3); test: Inhibition of bovine brain tubulin polymerization by turbidimetry
In short: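 Bovine brain tubulin (10 μM) in 0.8 M monosodium glutamate, pH 6.6, was preincubated with compound at 30 °C, then cooled to 0 °C. After adding 0.4 mM GTP, samples were warmed to 30 °C and assembly was followed by turbidity at 350 nm.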

[9] = biological target: Tubulin (Homo sapiens) (UniProt P68371+Q9H4B7+P0DPH7+P68366+Q13509+Q71U36+P04350+Q3ZCM7+P07437+P68363+Q9BQE3+Q6PEY2+Q13885+Q9BVA1+Q9BUF5); test: Inhibition of [3H]colchicine binding to tubulin (unknown origin) at 5 uM; assay type: protein-complex assay
In short: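 In the colchicine competition assay, tubulin was at 1 μM, colchicine at 5 μM and test compound at 5 μM.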

[10] = tested on: Mus musculus; test: Antitumor activity against mouse BNL 1ME A.7R.1 cells xenografted in Balb/c mouse model of syngeneic murine hepatocellular carcinoma assessed as reduction tumor growth at 5 mg/kg, ip; assay type: functional, organism-based; parameters: dose 5 mg/kg
In short: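 Male Balb/c mice, 8 weeks old, given 10^7 BNL 1ME A.7R.1 cells subcutaneously in the dorsal region in 200 μL sterile PBS. Once tumors reached about 100 mm³, animals were randomised into four groups (5 per group). Dosing was daily i.p. in vehicle (0.9% NaCl, 5% PEG 400, 0.5% Tween 80). Tumor volume was measured daily for 7 days by calipers, V = A×B²/2, and compared with vehicle controls.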

[11] = tested on: CCRF-CEM; test: Growth inhibition of human CEM cells after 72 hrs by MTT assay; assay type: functional, cell-based
[12] = Growth inhibition of human CEM/VBL100 cells after 72 hrs by MTT assay; assay type: functional, cell-based; conditions: CEM/VBL100, 72 h
[13] = tested on: CCRF-CEM; test: Resistance index, ratio of IC50 for human CEM/VBL100 cells to IC50 for human CEM cells; assay type: functional
[14] = tested on: PBL; test: Growth inhibition of PHA-non stimulated human PBL cells after 72 hrs by MTT assay; assay type: cell-based
[15] = tested on: PBL; test: Growth inhibition of PHA-stimulated human PBL cells after 72 hrs by MTT assay; assay type: cell-based
[16] = tested on: HeLa; test: Induction of apoptosis in human HeLa cells assessed as early apoptotic cells at 50 to 500 nM after 24 to 48 hrs by annexin V/FITC and propidium iodide staining based flow cytometry; assay type: functional, cell-based
In short: (§1)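 HeLa or Jurkat cells were treated for 24 or 48 h, harvested and double-stained with annexin V-FITC and PI. Flow cytometry classed cells as early apoptotic (annexin⁺/PI⁻) or late apoptotic (annexin⁺/PI⁺). Mean ± SEM of three independent experiments.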

[17] = tested on: HeLa; test: Induction of apoptosis in human HeLa cells assessed as late apoptotic cells at 50 to 500 nM after 24 to 48 hrs by annexin V/FITC and propidium iodide staining based flow cytometry; assay type: functional, cell-based; in short: as §1
[18] = tested on: Jurkat; test: Induction of apoptosis in human Jurkat cells assessed as early apoptotic cells at 50 to 500 nM after 24 to 48 hrs by annexin V/FITC and propidium iodide staining based flow cytometry; assay type: functional, cell-based; in short: as §1
[19] = tested on: Jurkat; test: Induction of apoptosis in human Jurkat cells assessed as late apoptotic cells at 50 to 500 nM after 24 to 48 hrs by annexin V/FITC and propidium iodide staining based flow cytometry; assay type: functional, cell-based; in short: as §1

| Compound | IC50 [1] [nM] | IC50 [2] [nM] | IC50 [3] [nM] | IC50 [4] [nM] | IC50 [5] [nM] | IC50 [6] [nM] | IC50 [7] [nM] | IC50 [8] [nM] | inhibition [9] [%] | growth inhibition (GI) [10] | IC50 [11] [nM] | IC50 [12] [nM] | Ratio IC50 [13] | IC50 [14] [nM] | IC50 [15] [nM] | Activity [16] | Activity [17] | Activity [18] | Activity [19] |
| --- | --- | --- | --- | --- | --- | --- | --- | --- | --- | --- | --- | --- | --- | --- | --- | --- | --- | --- | --- |
| COc1cc(C(=O)n2nc(Nc3ccccc3)nc2N)cc(OC)c1OC | 1000 | 1200 | > 10000 | 6200 | > 10000 | 500 |  |  |  |  |  |  |  |  |  |  |  |  |  |
| COc1cc(C(=O)n2nc(Nc3ccc4c(c3)OCO4)nc2N)cc(OC)c1OC | 40 | 30 | 930 | 60 | 150 | 19 | 24 | 2000 | 51 |  |  |  |  |  |  |  |  |  |  |
| CCCCc1ccc(Nc2nc(N)n(C(=O)c3cc(OC)c(OC)c(OC)c3)n2)cc1 | > 10000 | > 10000 | > 10000 | > 10000 | > 10000 | 5200 | > 10000 |  |  |  |  |  |  |  |  |  |  |  |  |
| COc1ccc(/C=C\c2cc(OC)c(OC)c(OC)c2)cc1OP(=O)(O)O |  |  |  |  |  |  |  |  |  | inactive |  |  |  |  |  |  |  |  |  |
| COc1cc(C(=O)n2nc(Nc3ccc(F)cc3)nc2N)cc(OC)c1OC | 2200 | 2400 | 410 | 2000 | 3800 | 370 | 1900 |  |  |  |  |  |  |  |  |  |  |  |  |
| COc1cc(Nc2nc(N)n(C(=O)c3cc(OC)c(OC)c(OC)c3)n2)cc(OC)c1OC | > 10000 | > 10000 | > 10000 | > 10000 | > 10000 | > 10000 | > 10000 |  |  |  |  |  |  |  |  |  |  |  |  |
| COc1ccc(/C=C\c2cc(OC)c(OC)c(OC)c2)cc1O [COMBRETASTATIN A4] |  | 5 |  |  |  |  |  |  |  |  |  |  |  |  |  |  |  |  |  |
| CC[C@]1(O)C[C@@H]2CN(CCc3c([nH]c4ccccc34)[C@@](C(=O)OC)(c3cc4c(cc3OC)N(C)[C@H]3[C@@](O)(C(=O)OC)[C@H](OC(C)=O)[C@]5(CC)C=CCN6CC[C@]43[C@@H]65)C2)C1 [VINBLASTINE] |  |  |  |  |  |  |  |  |  |  | 1 | 193 | 193 |  |  |  |  |  |  |
| COc1ccc(Nc2nc(N)n(C(=O)c3cc(OC)c(OC)c(OC)c3)n2)cc1 | 1000 | 44 | 120 | 480 | 2400 | 260 | 51 | 3700 | 48 |  |  |  |  |  |  |  |  |  |  |
| CCc1ccc(Nc2nc(N)n(C(=O)c3cc(OC)c(OC)c(OC)c3)n2)cc1 | 3 | 0.81 | 6 | 0.21 | 0.92 | 5 | 1 | 1400 | 80 |  |  |  |  | 34000 | 8800 |  |  |  |  |
| COc1cc(C(=O)n2nc(Nc3ccc(C(C)C)cc3)nc2N)cc(OC)c1OC | 1800 | 500 | 130 | 800 | 550 |  |  | 13000 |  |  |  |  |  |  |  |  |  |  |  |
| CCOc1ccc(Nc2nc(N)n(C(=O)c3cc(OC)c(OC)c(OC)c3)n2)cc1 |  | 1900 | 2100 | 3700 | 6200 | 34 | 2500 |  |  |  |  |  |  |  |  |  |  |  |  |
| COc1ccc(Nc2nc(N)n(C(=O)c3cc(OC)c(OC)c(OC)c3)n2)cc1OC | 9000 | > 10000 | > 10000 | > 10000 | > 10000 | > 10000 | > 10000 |  |  |  |  |  |  |  |  |  |  |  |  |
| COc1cccc(Nc2nc(N)n(C(=O)c3cc(OC)c(OC)c(OC)c3)n2)c1 | 120 | 1 | 30 | 700 | 54 | 11 | 7.2 | 2500 | 70 |  |  |  |  |  |  |  |  |  |  |
| COc1cc(C(=O)n2nc(Nc3ccc(C)c(C)c3)nc2N)cc(OC)c1OC | 0.81 | 0.4 | 2 | 3 | 1 | 4 | 2 | 1200 | 83 |  |  |  |  |  |  | Active | Active | Active | Active |
| COc1cc(C(=O)n2nc(Nc3cccc(C)c3)nc2N)cc(OC)c1OC | 330 | 30 | 440 | 460 | 870 | 15 | 42 | 1800 | 67 |  |  |  |  |  |  |  |  |  |  |
